Test results reported in ChEMBL document CHEMBL1144710, “epigenetic multiple ligands: mixed histone/protein methyltransferase, acetyltransferase, and class III deacetylase (sirtuin) inhibitors” (J Med Chem, 2008).
Calls of active or inactive are those of the source.

Assays:
[1] = target: Protein arginine N-methyltransferase 1 (Homo sapiens) (UniProt Q99873); assay: Inhibition of human recombinant PRMT1 assessed as nuclear ribonucleoprotein Npl3p methylation at 100 uM
How it was run: (§1)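 Recombinant enzymes (0.2 µg) with substrate (0.5 µg: Npl3p for PRMT1, PABP1 for CARM1, histone H3 for SET7), 0.5 µM [3H]AdoMet and 100 µM compound in PBS pH 7.4 with 3.3% v/v DMSO, 90 min at 30 °C. Products separated by 10% SDS-PAGE, transferred to PVDF, detected by fluorography on film overnight.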

[2] = test system: U-937; assay: Inhibition of histone H4R3 methylation in human U937 cells at 50 uM after 24 hrs; type: functional, cell-based
How it was run: (§2)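 U937 cells treated at 50 µM for 24 h. Histones extracted with Triton buffer, then 0.2 M HCl overnight at 4 °C. 3–10 µg run on 15% SDS-PAGE and immunoblotted with anti-monomethyl-H3K4, monomethyl-H4R3 or dimethyl-H3R17 (1:500, overnight 4 °C), ECL detection. Loading controls: total H4 (H3K4), Ponceau Red (Arg marks).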

[3] = target: T1, Histone-lysine N-methyltransferase SETD7 (Homo sapiens) (UniProt Q8WTS6); assay: Inhibition of human recombinant SET7 assessed as histone H3 protein methylation at 100 uM; how it was run: as §1
T1 sequence (whole entry): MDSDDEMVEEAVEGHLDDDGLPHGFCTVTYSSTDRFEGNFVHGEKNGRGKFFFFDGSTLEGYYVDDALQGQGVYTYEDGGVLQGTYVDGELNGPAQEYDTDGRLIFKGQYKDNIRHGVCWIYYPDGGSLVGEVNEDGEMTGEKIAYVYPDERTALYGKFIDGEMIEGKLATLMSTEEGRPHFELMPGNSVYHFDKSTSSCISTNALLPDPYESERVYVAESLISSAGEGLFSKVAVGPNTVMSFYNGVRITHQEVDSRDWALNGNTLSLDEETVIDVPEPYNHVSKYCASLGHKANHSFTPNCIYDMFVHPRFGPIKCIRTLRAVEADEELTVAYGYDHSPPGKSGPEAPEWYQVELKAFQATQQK

[4] = target: RmtA (Emericella nidulans, UniProt Q5VLE3); assay: Inhibition of Aspergillus nidulans RmtA
How it was run: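 Enzyme was GST-RmtA fusion expressed in E. coli BL21 and glutathione-affinity purified (500 ng), preincubated with compound for 15 min at room temperature. Then 20 µg chicken erythrocyte core histones and 0.55 µCi [3H]AdoMet were added, 30 min at 30 °C. Stopped with 25% TCA, filtered, counted by liquid scintillation.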

[5] = target: T2, Histone-arginine methyltransferase CARM1 (Homo sapiens) (UniProt Q86X55); assay: Inhibition of human recombinant CARM1 assessed as poly(A) binding protein 1 methylation at 100 uM; how it was run: as §1
T2 sequence (whole entry): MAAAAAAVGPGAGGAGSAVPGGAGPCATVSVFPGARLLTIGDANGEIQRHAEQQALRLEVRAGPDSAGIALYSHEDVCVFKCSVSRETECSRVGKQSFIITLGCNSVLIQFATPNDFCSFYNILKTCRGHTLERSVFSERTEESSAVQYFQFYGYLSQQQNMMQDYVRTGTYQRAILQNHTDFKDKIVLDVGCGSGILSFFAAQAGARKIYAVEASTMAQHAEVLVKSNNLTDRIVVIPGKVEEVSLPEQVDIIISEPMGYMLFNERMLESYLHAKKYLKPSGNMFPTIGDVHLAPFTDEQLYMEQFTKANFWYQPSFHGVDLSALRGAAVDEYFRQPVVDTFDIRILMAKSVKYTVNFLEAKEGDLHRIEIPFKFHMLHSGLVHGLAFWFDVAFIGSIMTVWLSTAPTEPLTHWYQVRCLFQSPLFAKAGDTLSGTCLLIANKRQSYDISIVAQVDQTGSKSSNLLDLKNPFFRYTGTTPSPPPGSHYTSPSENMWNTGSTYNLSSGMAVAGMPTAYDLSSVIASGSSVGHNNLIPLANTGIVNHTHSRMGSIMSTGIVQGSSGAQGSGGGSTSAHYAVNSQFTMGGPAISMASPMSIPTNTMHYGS

[6] = test system: U-937; assay: Inhibition of histone H3K4 methylation in human U937 cells at 50 uM after 24 hrs; type: functional, cell-based; how it was run: as §2
[7] = test system: U-937; assay: Inhibition of histone H3R17 methylation in human U937 cells at 50 uM after 24 hrs; type: functional, cell-based; how it was run: as §2

Chain of Protein arginine N-methyltransferase 1 (Homo sapiens) (Q99873 whole entry, looked up): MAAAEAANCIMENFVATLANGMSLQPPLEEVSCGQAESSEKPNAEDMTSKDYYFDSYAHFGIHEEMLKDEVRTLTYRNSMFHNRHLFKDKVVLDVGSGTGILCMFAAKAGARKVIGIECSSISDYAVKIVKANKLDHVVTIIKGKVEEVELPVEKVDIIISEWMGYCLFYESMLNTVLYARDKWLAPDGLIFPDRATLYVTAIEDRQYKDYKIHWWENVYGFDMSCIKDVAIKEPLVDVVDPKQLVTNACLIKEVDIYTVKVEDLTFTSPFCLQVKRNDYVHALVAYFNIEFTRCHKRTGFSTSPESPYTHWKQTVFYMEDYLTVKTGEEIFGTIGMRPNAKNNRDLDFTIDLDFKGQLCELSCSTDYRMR
Chain of RmtA (Q5VLE3 whole entry, the tested form may be a part): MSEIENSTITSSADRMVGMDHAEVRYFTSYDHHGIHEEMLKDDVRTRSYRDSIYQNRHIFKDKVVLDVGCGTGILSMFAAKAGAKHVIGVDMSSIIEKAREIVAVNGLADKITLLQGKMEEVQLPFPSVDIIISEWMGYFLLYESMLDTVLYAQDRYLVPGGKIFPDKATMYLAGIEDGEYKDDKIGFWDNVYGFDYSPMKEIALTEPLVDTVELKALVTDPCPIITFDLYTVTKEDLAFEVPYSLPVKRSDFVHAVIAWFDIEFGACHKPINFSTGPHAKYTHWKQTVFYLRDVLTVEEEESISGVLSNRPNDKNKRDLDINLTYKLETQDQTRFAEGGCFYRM

With O=C1/C(=C/c2ccc(O)c(Br)c2)CCC/C1=C\c1ccc(O)c(Br)c1 the Activity [1] was “inactive”, the Activity [2] was “Active” and the Activity [3] was “inactive”. The IC50 [4] was 90 µM, the Activity [5] was “Active” and the Activity [6] was “Active”. The Activity [7] was “Active”.

In the case of CN1C/C(=C\c2ccc(O)c(Br)c2)C(=O)/C(=C/c2ccc(O)c(Br)c2)C1, the Activity [2] is reported as “Active”, the IC50 [4] is reported as 162 µM and the Activity [6] is reported as “Active”. For the same molecule, the Activity [7] was “Active”.

CC(C)(C(=O)/C=C/c1cc(Br)c(O)c(Br)c1)C(=O)/C=C/c1cc(Br)c(O)c(Br)c1 was tested, and the Activity [2] was “Active”, the IC50 [4] was 156 µM and the Activity [7] was “Active”.

O=C(/C=C/c1c(Br)cc(O)cc1Br)/C=C/c1c(Br)cc(O)cc1Br was tested, and the Activity [1] was “Active”, the Activity [2] was “Active” and the Activity [3] was “inactive”. For the same molecule, the IC50 [4] was 215 µM, the Activity [6] was “Active” and the Activity [7] was “Active”.

For O=C(/C=C/c1ccc(O)c(C(=O)O)c1)/C=C/c1ccc(O)c(C(=O)O)c1, the Activity [2] was “Active”, the IC50 [4] was 55 µM and the Activity [6] was “Active”. For the same molecule, the Activity [7] was “Active”.

O=C(CCC(=O)Nc1cc(Br)c(O)c(Br)c1)Nc1cc(Br)c(O)c(Br)c1 was tested, and the Activity [2] was “Active”, the IC50 [4] was 156 µM and the Activity [7] was “Active”.

In the case of O=C1/C(=C/c2ccc(O)c(Br)c2)Cc2ccccc2/C1=C\c1ccc(O)c(Br)c1, the Activity [1] is reported as “inactive”, the Activity [2] is reported as “Active” and the Activity [3] is reported as “inactive”. The IC50 [4] was 92 µM, the Activity [5] was “Active” and the Activity [6] was “Active”. For the same molecule, the Activity [7] was “Active”.

With O=C1/C(=C/c2cc(Br)c(O)c(Br)c2)Cc2ccccc2/C1=C\c1cc(Br)c(O)c(Br)c1 the Activity [2] was “Active”, the IC50 [4] was 37 µM and the Activity [6] was “Active”. The Activity [7] was “Active”.

O=C(/C=C/c1c(O)cc(Br)cc1Br)/C=C/c1c(O)cc(Br)cc1Br was tested, and the Activity [1] was “Active”, the Activity [2] was “Active” and the Activity [3] was “inactive”. For the same molecule, the IC50 [4] was 238 µM, the Activity [6] was “Active” and the Activity [7] was “Active”.

CN1C2CCC1/C(=C\c1cc(Br)c(O)c(Br)c1)C(=O)/C2=C/c1cc(Br)c(O)c(Br)c1 was tested, and the Activity [2] was “Active”, the IC50 [4] was 84 µM and the Activity [6] was “Active”. The Activity [7] was “Active”.

With O=C1/C(=C/c2ccc(O)c(Br)c2)COC/C1=C\c1ccc(O)c(Br)c1 the Activity [1] was “inactive”, the Activity [2] was “Active” and the Activity [3] was “inactive”. The IC50 [4] was 132 µM, the Activity [5] was “Active” and the Activity [6] was “Active”. For the same molecule, the Activity [7] was “Active”.

For O=C(/C=C/c1cc(Br)c(O)c(Br)c1)c1ccccc1, the Activity [2] was “Active”, the IC50 [4] was 115 µM and the Activity [6] was “Active”. The Activity [7] was “Active”.

In the case of Cc1cc(/C=C/C(=O)/C=C/c2cc(C)c(O)c(C)c2)cc(C)c1O, the Activity [2] is reported as “Active”, the IC50 [4] is reported as 206 µM and the Activity [6] is reported as “Active”. The Activity [7] was “Active”.

For O=C(/C=C/c1ccc(O)c(Br)c1)c1ccccc1, the Activity [2] was “Active”, the IC50 [4] was 190 µM and the Activity [6] was “Active”. For the same molecule, the Activity [7] was “Active”.

With O=C(/C=C/c1ccc(O)c(Br)c1)c1ccc(C(=O)/C=C/c2ccc(O)c(Br)c2)cc1 the Activity [1] was “inactive”, the Activity [2] was “Active” and the Activity [3] was “inactive”. For the same molecule, the IC50 [4] was 47 µM, the Activity [5] was “Active” and the Activity [7] was “Active”.

In the case of O=C(NCCCNC(=O)c1cc(Br)c(O)c(Br)c1)c1cc(Br)c(O)c(Br)c1, the Activity [2] is reported as “Active”, the IC50 [4] is reported as 75.4 µM and the Activity [7] is reported as “Active”.

With O=C(Nc1cc(Br)c(O)c(Br)c1)C(=O)Nc1cc(Br)c(O)c(Br)c1 the Activity [2] was “Active”, the IC50 [4] was 32.6 µM and the Activity [7] was “Active”.

In the case of O=C(/C=C/c1ccc(O)cc1Br)/C=C/c1ccc(O)cc1Br, the Activity [2] is reported as “Active”, the IC50 [4] is reported as 114 µM and the Activity [6] is reported as “Active”. For the same molecule, the Activity [7] was “Active”.

For O=C(NCCCCNC(=O)c1cc(Br)c(O)c(Br)c1)c1cc(Br)c(O)c(Br)c1, the Activity [2] was “Active”, the IC50 [4] was 616 µM and the Activity [7] was “Active”.

For O=C(/C=C/c1ccc(O)c(F)c1)/C=C/c1ccc(O)c(F)c1, the Activity [2] was “Active”, the IC50 [4] was 169 µM and the Activity [6] was “Active”. The Activity [7] was “Active”.

With O=C(/C=C/c1ccc(O)c(Br)c1)c1cccc(C(=O)/C=C/c2ccc(O)c(Br)c2)c1 the Activity [1] was “inactive”, the Activity [2] was “Active” and the Activity [3] was “inactive”. The IC50 [4] was 59 µM, the Activity [5] was “Active” and the Activity [6] was “Active”. For the same molecule, the Activity [7] was “Active”.

O=C(NCCNC(=O)c1cc(Br)c(O)c(Br)c1)c1cc(Br)c(O)c(Br)c1 was tested, and the Activity [2] was “Active”, the IC50 [4] was 89.7 µM and the Activity [7] was “Active”.

For O=C(CC(=O)Nc1cc(Br)c(O)c(Br)c1)Nc1cc(Br)c(O)c(Br)c1, the Activity [2] was “Active”, the IC50 [4] was 102 µM and the Activity [7] was “Active”.

In the case of O=C(/C=C/c1ccc(O)c([N+](=O)[O-])c1)/C=C/c1ccc(O)c([N+](=O)[O-])c1, the Activity [2] is reported as “Active”, the IC50 [4] is reported as 249 µM and the Activity [6] is reported as “Active”. For the same molecule, the Activity [7] was “Active”.

In the case of O=C(Nc1ccc(NC(=O)c2cc(Br)c(O)c(Br)c2)cc1)c1cc(Br)c(O)c(Br)c1, the Activity [1] is reported as “Active”, the Activity [2] is reported as “Active” and the Activity [3] is reported as “Active”. The IC50 [4] was 122 µM, the Activity [5] was “Active” and the Activity [7] was “Active”.

O=C(CCCC(=O)Nc1cc(Br)c(O)c(Br)c1)Nc1cc(Br)c(O)c(Br)c1 was tested, and the Activity [2] was “Active”, the IC50 [4] was 173 µM and the Activity [7] was “Active”.

CN1C/C(=C\c2ccc(O)c(Br)c2)C(=O)/C(=C/c2cc(Br)c(O)c(Br)c2)C1 was tested, and the Activity [2] was “Active”, the IC50 [4] was 123 µM and the Activity [6] was “Active”. The Activity [7] was “Active”.

In the case of O=C(/C=C/c1ccc(O)c(Br)c1)CC(=O)/C=C/c1ccc(O)c(Br)c1, the Activity [1] is reported as “inactive”, the Activity [2] is reported as “Active” and the Activity [3] is reported as “inactive”. For the same molecule, the IC50 [4] was 109 µM, the Activity [5] was “Active” and the Activity [7] was “Active”.

In the case of O=C1/C(=C/c2cc(Br)c(O)c(Br)c2)CN(Cc2ccccc2)C/C1=C\c1cc(Br)c(O)c(Br)c1, the Activity [2] is reported as “Active”, the IC50 [4] is reported as 210 µM and the Activity [6] is reported as “Active”. For the same molecule, the Activity [7] was “Active”.
